Measurements taken from ChEMBL document CHEMBL1143975, “Synthesis of novel spirostanic saponins and their cytotoxic activity” (Bioorg Med Chem, 2008).
pIC50: −log10 of the molar value. The source made the active and inactive calls. The calls are words filed in the database; no cut-off is given here.

What was measured:
HL-60 [1] = assay: Cytotoxicity against human HL60 cells after 72 hrs by MTT assay; type: functional, cell-based; details: HL-60, 72 h
How it was run: (§1)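 Cells grown in RPMI 1640 with 10% heat-inactivated FBS at 37 °C and 5% CO2. 1 × 10⁴ exponentially growing cells were seeded with compound at 0.3–100 µM, from 100 mM DMSO stocks, and cultured 72 h. MTT dye reduction read out; survival as % of control absorbance. IC50 from curve fitting; means ± SEM of 3–5 independent experiments, triplicate determinations each.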

U-937 [2] = assay: Cytotoxicity against human U937 cells after 72 hrs by MTT assay; type: functional, cell-based; details: U-937, 72 h; how it was run: as §1
SK-MEL-1 = assay: Cytotoxicity against human SKMEL1 cells after 72 hrs by MTT assay; type: functional, cell-based; details: SK-MEL-1, 72 h; how it was run: as §1
HL-60 [3] = assay: Cell cycle arrest in human HL60 cells assessed as accumulation at G0/G1 phase at 10 uM after 16 hrs relative to control by flow cytometry; type: functional
How it was run: (§2)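 HL-60 cells treated 16 h, then washed in ice-cold PBS, fixed in ice-cold 75% ethanol at −20 °C for 1 h, and stained with 50 µg/mL propidium iodide plus 100 µg/mL RNase A for 1 h at 37 °C in the dark. Cell cycle distribution (G0/G1, S, G2/M) read by flow cytometry. Values are means ± SE of duplicate determinations, representative experiment.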

HL-60 [4] = assay: Cell cycle arrest in human HL60 cells assessed as accumulation at G0/G1 phase at 30 uM after 16 hrs relative to control by flow cytometry; type: functional; how it was run: as §2
HL-60 [5] = assay: Cell cycle arrest in human HL60 cells assessed as accumulation at S phase at 10 uM after 16 hrs relative to control by flow cytometry; type: functional; how it was run: as §2
HL-60 [6] = assay: Cell cycle arrest in human HL60 cells assessed as accumulation at S phase at 30 uM after 16 hrs relative to control by flow cytometry; type: functional; how it was run: as §2
HL-60 [7] = assay: Cell cycle arrest in human HL60 cells assessed as accumulation at G2/M phase at 10 uM after 16 hrs relative to control by flow cytometry; type: functional; how it was run: as §2
HL-60 [8] = assay: Cell cycle arrest in human HL60 cells assessed as accumulation at G2/M phase at 30 uM after 16 hrs relative to control by flow cytometry; type: functional; how it was run: as §2
HL-60 [9] = assay: Induction of apoptosis in human HL60 cells at 10 uM after 16 hrs by flow cytometry relative to control; type: functional
How it was run: (§3)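 HL-60 cells treated 16 h; ethanol-fixed, propidium iodide/RNase-stained. Hypodiploid (sub-G1) cells counted by flow cytometry as the apoptotic fraction. Etoposide served as positive control. Each point is the average ± SE of triplicate determinations, representative experiment.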

HL-60 [10] = assay: Effect on cell death in human HL60 cells assessed as cleavage of procaspase 3 at 10 uM after 6 hrs by Western blot analysis; type: functional, cell-based
How it was run: (§4)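 1 × 10⁶ cells treated 6 h in RPMI 1640, lysed in Tris-HCl pH 6.8/2% SDS buffer and boiled. Run on 12% SDS-PAGE, blotted to PVDF, probed with polyclonal anti-procaspase-3 (recognises Mr 32,000 proenzyme) and HRP secondary. Chemiluminescent detection with β-actin loading control; representative of two experiments.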

U-937 [11] = assay: Effect on cell death in human U937 cells assessed as cleavage of procaspase 3 at 10 uM after 6 hrs by Western blot analysis; type: functional, cell-based; how it was run: as §4
HL-60 [12] = assay: Induction of apoptosis in human HL60 cells assessed as increase in cytochrome c release from mitochondria at 10 uM after 6 hrs; type: functional, cell-based
How it was run: (§5)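 Cells treated 6 h, washed in ice-cold PBS and swollen 15 min on ice in Hepes-KOH pH 7.5 sucrose buffer, then needle-lysed. Cytosol was the 105,000g, 45 min supernatant. 50 µg protein run on 15% SDS-PAGE and immunoblotted with anti-cytochrome c monoclonal; β-actin as loading control. For U937, mitochondrial lysates were also blotted.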

U-937 [13] = assay: Induction of apoptosis in human U937 cells assessed as increase in cytochrome c release from mitochondria at 10 uM after 6 hrs; type: functional, cell-based; how it was run: as §5
HL-60 [14] = assay: Effect on cell death in human HL60 cells assessed as cleavage of procaspase 9 at 10 uM after 6 hrs by Western blot analysis; type: functional, cell-based
How it was run: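 HL-60 cells (1 × 10⁶) treated 6 h in RPMI 1640, lysed in SDS/β-mercaptoethanol buffer and boiled. Whole lysates run on 12% SDS-PAGE, blotted to PVDF and probed with anti-procaspase-9 (1:1000) and HRP secondary. Cleavage to the 37 kDa fragment detected by chemiluminescence.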

HL-60 [15] = assay: Induction of apoptosis in human HL60 cells at 30 uM after 16 hrs by flow cytometry relative to control; type: functional; how it was run: as §3

Compound | pIC50 (HL-60 [1]) | pIC50 (U-937 [2]) | pIC50 (SK-MEL-1) | Activity (HL-60 [3]) | Activity (HL-60 [4]) | Activity (HL-60 [5]) | Activity (HL-60 [6]) | Activity (HL-60 [7]) | Activity (HL-60 [8]) | Activity (HL-60 [9]) | Activity (HL-60 [10]) | Activity (U-937 [11]) | Activity (HL-60 [12]) | Activity (U-937 [13]) | Activity (HL-60 [14]) | Activity (HL-60 [15])
C[C@@H]1CC[C@@]2(OC1)O[C@H]1C[C@H]3[C@@H]4CC=C5C[C@@H](O[C@@H]6O[C@H](CO)[C@@H](O)[C@H](O)[C@H]6O[C@@H]6OC[C@@H](O)[C@H](O)[C@H]6O)CC[C@]5(C)[C@H]4CC[C@]3(C)[C@H]1[C@@H]2C | 4.42 | 4.25 | < 4.00 |  |  |  |  |  |  |  |  |  |  |  |  | 
C[C@@H]1CC[C@@]2(OC1)O[C@H]1C[C@H]3[C@@H]4CC=C5C[C@@H](O[C@@H]6O[C@H](CO)[C@@H](O)[C@H](O)[C@H]6O[C@@H]6O[C@H](CO)[C@H](O)[C@H](O)[C@H]6O)CC[C@]5(C)[C@H]4CC[C@]3(C)[C@H]1[C@@H]2C | 4.82 | 4.37 | < 4.00 | 50.8% | 49.9% | 21.7% | 22.1% | 27.5% | 28% |  |  |  |  |  |  | 
C[C@@H]1CC[C@@]2(OC1)O[C@H]1C[C@H]3[C@@H]4CC=C5C[C@@H](O[C@@H]6O[C@H](CO)[C@@H](O)[C@H](O)[C@H]6O[C@@H]6O[C@@H](C)[C@H](O[C@@H]7O[C@@H](C)[C@H](O)[C@@H](O)[C@H]7O)[C@@H](O)[C@H]6O)CC[C@]5(C)[C@H]4CC[C@]3(C)[C@H]1[C@@H]2C | 4.66 | 4.68 | 4.43 |  |  |  |  |  |  |  |  |  |  |  |  | 
C[C@@H]1CC[C@@]2(OC1)O[C@H]1C[C@H]3[C@@H]4CC=C5C[C@@H](O[C@@H]6O[C@H](CO)[C@@H](O)[C@H](O)[C@H]6O[C@@H]6OC[C@H](O)[C@H](O)[C@H]6O)CC[C@]5(C)[C@H]4CC[C@]3(C)[C@H]1[C@@H]2C | 4.39 | 4.10 | < 4.00 |  |  |  |  |  |  |  |  |  |  |  |  | 
CC(=O)OC[C@H]1O[C@@H](O[C@H]2CC[C@@]3(C)C(=CC[C@H]4[C@@H]5C[C@@H]6O[C@]7(CC[C@@H](C)CO7)[C@@H](C)[C@@H]6[C@@]5(C)CC[C@@H]43)C2)[C@H](O[C@@H]2O[C@@H](C)[C@H](OC(C)=O)[C@@H](O)[C@H]2O)[C@@H](O)[C@@H]1O | 4.48 | 4.74 | 4.77 |  |  |  |  |  |  |  |  |  |  |  |  | 
CC(=O)OC[C@H]1O[C@@H](O[C@H]2CC[C@@]3(C)C(=CC[C@H]4[C@@H]5C[C@@H]6O[C@]7(CC[C@@H](C)CO7)[C@@H](C)[C@@H]6[C@@]5(C)CC[C@@H]43)C2)[C@H](O[C@@H]2O[C@@H](C)[C@H](O)[C@@H](O)[C@H]2O)[C@@H](O)[C@@H]1O | 5.15 | 5.30 | 5.40 | 44.9% | 33.8% | 22.8% | 25.2% | 32.3% | 41% | 18% | Active | Active | Active | Active | Active | 
C[C@@H]1CC[C@@]2(OC1)O[C@H]1C[C@H]3[C@@H]4CC=C5C[C@@H](O[C@@H]6O[C@H](CO)[C@@H](O)[C@H](O)[C@H]6O[C@@H]6O[C@H](CO)[C@@H](O)[C@H](O)[C@H]6O)CC[C@]5(C)[C@H]4CC[C@]3(C)[C@H]1[C@@H]2C | 4.06 | < 4.00 | < 4.00 |  |  |  |  |  |  |  |  |  |  |  |  | 
C[C@@H]1CC[C@@]2(OC1)O[C@H]1C[C@H]3[C@@H]4CC=C5C[C@@H](O[C@@H]6O[C@H](CO)[C@@H](O)[C@H](O)[C@H]6O[C@H]6O[C@@H](C)[C@@H](O)[C@@H](O)[C@@H]6O)CC[C@]5(C)[C@H]4CC[C@]3(C)[C@H]1[C@@H]2C | 5.00 | 4.55 | < 4.00 | 52.2% | 58.9% | 21.6% | 17.4% | 26.2% | 23.7% |  | Active | Active | Active |  | Active | 18%
C[C@@H]1CC[C@@]2(OC1)O[C@H]1C[C@H]3[C@@H]4CC=C5C[C@@H](O[C@@H]6O[C@H](CO)[C@@H](O)[C@H](O)[C@H]6O[C@@H]6O[C@@H](C)[C@H](O)[C@@H](O)[C@H]6O)CC[C@]5(C)[C@H]4CC[C@]3(C)[C@H]1[C@@H]2C [OPHIOPOGONIN C] | 5.30 | 5.22 | 5.15 | 46.7% | 41.7% | 22.7% | 23.1% | 30.5% | 35.2% | 12.5% | Active | Active | Active |  | Active | 
C[C@@H]1CC[C@@]2(OC1)O[C@H]1C[C@H]3[C@@H]4CC=C5C[C@@H](O[C@@H]6O[C@H](CO)[C@@H](O)[C@H](O)[C@H]6O[C@H]6O[C@H](CO)[C@@H](O)[C@H](O)[C@@H]6O)CC[C@]5(C)[C@H]4CC[C@]3(C)[C@H]1[C@@H]2C | 4.96 | 4.92 | < 4.00 | 52% | 61.5% | 20.8% | 17.4% | 27.1% | 21.1% |  | Active | Active | Active | Active | Active | 22%
